A selection: hits, their analogues and other compounds. The true share with any hit is near 2%.
S100A4 MyoIIA = inhibitors of S100A4-myosin IIA peptide binding, primary screen, biochemical, fluorescence polarization, TAMRA-MyoIIA peptide | Protein S100-A4 (Homo sapiens), P26447 | inhibition, % at 10.7 µM | 0.14% of 360,000 active | AID 652163, 2013;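 active means mean inhibition of at least 70% across replicates, with every replicate also reaching that level; inconclusive means mean inhibition reaches 70% but some replicates fall short; inactive means mean inhibition below 70%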
Target sequence (P26447 whole entry, looked up): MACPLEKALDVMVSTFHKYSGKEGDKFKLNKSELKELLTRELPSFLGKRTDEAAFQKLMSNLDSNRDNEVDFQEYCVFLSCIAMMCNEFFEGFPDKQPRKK
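Test system: S100A4 monomer protein. Medium: HEPES buffer with Ca2+, pH 7.2. Reagent: fluorescent myosin IIA peptide, 5 nM. Compound dosing: single-point compound testing. Timing: 5 min between mix addition and reading. Benchmarks: DMSO neutral and TFP positive wells.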
E-selectin induc = E-selectin induction in HUVECs, primary screen, imaging, HUVEC, immunofluorescence imaging, single point | P16581 | normalized: neutral wells 0, TNF-alpha wells 100 | activation, % at 7.58 µM | 0.37% of 260,000 active | AID 686992, 2013;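 active means mean E-selectin-positive cell signal at least 10% of the positive control, reached in at least 60% of replicates, without over 20% cell loss; inconclusive means no rule given, readout overlaps actives, possibly toxicity-flagged; inactive means the rest, including those meeting only one limit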
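Read-out: % PE-positive cells | Test system: HUVEC | Doses: One compound dose added by pin transfer | Buffer or medium: EGM-2 over gelatin coat | Signal: Immunofluorescence imaging | Benchmarks: TNF-alpha, DMSO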
DENV2 CPE = inhibitors of DENV2 cytopathic effect, primary screen, cell-based, plate reader, single concentration | DENV2-infected cells, cytopathic effect rescue | CPE inhibition, % at 9.99 µM | 1.7% of 350,000 active | AID 651640, 2012; in the data active means CPE inhibition above about 20%, passing the limit was not always enough; inconclusive means no clear call, values can overlap the other calls; tested in BHK-21 cells
Xi reactivation = activators of inactive X chromosome reactivation, primary screen, imaging, XiGFP fibroblasts, GFP high-content imaging, set 2; 0.055% of 360,000 active; AID 743238, 2013; activation, % at 7.58 µM; XiGFP mouse fibroblasts, % GFP-positive cells imaging, 3 d; cells co-treated with 5-aza-dC sensitizer; scaled so ellipticine positive control = 100%;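 active means mean normalized replicate activation at least 10% and every replicate at or above 10%; inconclusive means only one of the two criteria met; inactive means mean below 10% and not all replicates reach 10%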
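material = 68-5-11 XiGFP fibroblast line | medium = DMEM plus 5-aza-dC sensitizer | schedule = 3 days compound exposure | benchmarks = positive control ellipticine, 6 µM final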
Of the large screens only hits and unclear results are named; the others gave an inactive call; ! = a repeat was not active.

CCN(CC)S(=O)(=O)c1ccc(NC(=O)COC(=O)CNC(=O)C2CCCCC2)cc1	DENV2 CPE 62.6
C[C@H](CO)N1C[C@H](C)[C@H](CN(C)Cc2ccc(Cl)c(Cl)c2)Oc2c(NC(=O)CCCCCC(=O)Nc3ccccc3N)cccc2C1=O	E-selectin induc 409.7
O=C(C[C@@H]1CC[C@H]2[C@@H](COC[C@@H](O)CN2C(=O)Nc2ccccc2)O1)NCCc1ccncc1	none
C[C@@H]1CN([C@@H](C)CO)C(=O)c2cc(-c3ccccc3F)cnc2O[C@@H]1CN(C)C(=O)C1CCOCC1	DENV2 CPE 60.1
CO[C@@H]1CN(C)C(=O)c2cc(NC(=O)NC3CCCCC3)ccc2OC[C@H](C)N(CC2CC2)C[C@@H]1C	none
O=C(c1ccccn1)N1CC2(C1)[C@H](c1ccccc1)[C@@H](CO)N2Cc1ccc(F)cc1	DENV2 CPE 38.9
Cc1ccc(C(O)c2ncc(-c3ccc4ccccc4c3)[nH]2)cc1 (stereo not drawn)	DENV2 CPE 75.8
CCC(C)C(=O)OC1CCC=C2C=CC(C)C(CCC3CC(O)CC(=O)O3)C21 (stereo not drawn)	none
COc1cccc(-c2ccc(C3[C@@H]4CN(S(=O)(=O)c5cn(C)cn5)C[C@H]3N4)cc2)c1 (stereo partly drawn)	DENV2 CPE 131! (no result: S100A4 MyoIIA)
COc1ccc(S(=O)(=O)N(C)C[C@@H]2OCCCC[C@@H](C)Oc3ccc(NC(=O)Nc4ccc5c(c4)OCO5)cc3C(=O)N([C@H](C)CO)C[C@@H]2C)cc1	none
Cc1cccc(S(=O)(=O)N2CCCCN3[C@H](CO)[C@H](c4ccc(-c5cccnc5)cc4)[C@H]3C2)c1	none
Cc1ccc(NC(=O)Cn2ccnc2)cc1C	none (no result: E-selectin induc)
Nc1ncc(-c2ccc(F)cc2)nc1N1CCN(CCO)CC1	DENV2 CPE 27
CCC(=O)N1C[C@@H](O)COC[C@H]2O[C@H](CC(=O)NCc3ccc(Oc4ccccc4)cc3)CC[C@@H]21	none
C[C@@H]1CN([C@@H](C)CO)S(=O)(=O)c2ccc(Br)cc2O[C@H]1CN(C)C(=O)CN(C)C	none
COC(=O)CCCC1=CC2=C(c3ccccc3)C(=O)C(C)(OC(=O)C3CCCC3)C(=O)C2=CN1C(CO)CO (stereo not drawn)	none
COCC(=O)N(C)C[C@H]1Oc2cc(-c3ccc(F)cc3)ccc2S(=O)(=O)N([C@@H](C)CO)C[C@@H]1C	none
COc1ccc(NC(=O)NNC(=O)c2cc(C3CC3)nc3ccccc23)c(OC)c1	none
CCCc1cn([C@H]2C[C@@H]3O[C@H](CO)CC[C@@H]3O[C@@H]2CCc2ccc(-c3ccccc3C#N)cc2)nn1	DENV2 CPE 27.9 (no result: E-selectin induc, Xi reactivation)
Cc1ccccc1S(=O)(=O)N1CC(=O)N2[C@H](CO)[C@@H](c3ccc(C#Cc4ccccc4)cc3)[C@@H]2C1	DENV2 CPE 29.1
COc1ccc(-c2cn(CC[C@@H]3CC[C@H](NC(=O)Nc4ccc(F)cc4)[C@H](CO)O3)nn2)cc1	DENV2 CPE 95.1
COCC(=O)Nc1ccc2c(c1)OC[C@@H](C)N(C(=O)c1ccncc1)C[C@@H](C)[C@H](OC)CN(C)C2=O	DENV2 CPE 32
O=S(=O)(c1cccs1)N1CCCCN2[C@H](C1)[C@H](c1ccc(-c3ccccc3)cc1)[C@@H]2CO	none
CCO[C@H]1OC(C(=O)N2CCCC2)=C[C@@H](c2ccc3c(c2)OCO3)[C@@H]1CCCO	none (no result: E-selectin induc, Xi reactivation)
CC(OC(=O)c1ccc2c(=O)n3c(nc2c1)CCC3)C(=O)NC1CCCCC1C (stereo not drawn)	DENV2 CPE 33.0
Cc1ccc(-c2ccc([C@@H]3[C@H](CO)N4CCCCN(C)C[C@@H]34)cc2)cc1	none
O=C(O)CCCC(=O)N1CCN(c2nc(-c3ccccc3)c3ccccc3n2)CC1	none
Cc1ccc2nc(-c3ccc(NC(=O)C(C)N4C(=O)c5ccccc5C4=O)cc3)sc2c1 (stereo not drawn)	none (no result: S100A4 MyoIIA, E-selectin induc, DENV2 CPE)
Cn1c(=O)c2[nH]c(CCCCc3nc4ccccc4[nH]3)nc2n(C)c1=O	DENV2 CPE 47 (no result: E-selectin induc)
C[C@@H]1CCCCO[C@H](CN(C)Cc2ccccc2)[C@@H](C)CN([C@H](C)CO)C(=O)c2cc(NC(=O)Nc3ccc(F)cc3)ccc2O1	none
CN(C)CC(=O)N1[C@H](C#N)[C@H](c2ccc(C#CC3CCCCC3)cc2)[C@@H]1CO	DENV2 CPE 39.7
COc1cccc(CNC(=O)C[C@@H]2C=C[C@H](NC(=O)C3CCOCC3)[C@H](CO)O2)c1	none
COc1ccc2c3c([nH]c2c1)[C@H](CO)N(C(=O)C1CCCCC1)CC31CCN(C(=O)NC(C)C)CC1	DENV2 CPE 29.4
COc1ccc(C[C@H]2CN3C(=NC[C@@H]3C(C)C)N2C[C@H](C)NC(=O)c2ccc(C)c(Br)c2)cc1	none
CCOc1ccccc1-c1nnc(CS(=O)(=O)c2ccccc2)o1	DENV2 CPE 52.9 (no result: E-selectin induc)
CCOC(=O)C1=CN(Cc2cccc(I)c2)S(=O)(=O)N(C)C1C (stereo not drawn)	none (no result: E-selectin induc)
CC(=O)N1c2ccc(S(=O)(=O)N3CCCC(C(=O)N4CCCC(C)C4)C3)cc2CC1C (stereo not drawn)	none (no result: E-selectin induc)
COc1ccc(S(=O)(=O)N2CC[C@@H]3[C@H]2c2cc(-c4ccccc4F)ccc2N(C)[C@H]3CO)cc1	DENV2 CPE 26 (no result: S100A4 MyoIIA)
CC(C)CC#Cc1ccc2c(c1)O[C@@H](CN(C)Cc1cccnc1)[C@@H](C)CN([C@H](C)CO)S2(=O)=O	none
CC(C)CC#Cc1ccc2c(c1)O[C@H](CN(C)Cc1cncnc1)[C@@H](C)CN([C@H](C)CO)S2(=O)=O	S100A4 MyoIIA inconclusive, DENV2 CPE 58.2
C[C@@H]1CN([C@@H](C)CO)C(=O)Cc2cc(NC(=O)Cc3cn(C)c4ccccc34)ccc2O[C@H]1CN(C)Cc1ccc(C(F)(F)F)cc1	E-selectin induc 61
O=C(c1ccc2c(c1)OCO2)N1CC(=O)N2[C@H](C1)[C@H](c1ccc(C#Cc3ccccc3)cc1)[C@@H]2CO	DENV2 CPE 49.9
COc1ccc(-c2oc(=O)c3cc(OC)c(OC)cc3c2/C=C/c2ccc([N+](=O)[O-])cc2)cc1	none (no result: DENV2 CPE)
COCC#Cc1ccc2c(c1)O[C@@H](CN(C)Cc1ccccc1)[C@H](C)CN([C@H](C)CO)S2(=O)=O	DENV2 CPE 23
CN1c2ccc(Br)cc2[C@H]2[C@H](CCN2S(=O)(=O)c2cccc(F)c2)[C@H]1CO	DENV2 CPE 118
COc1cccc(-c2ccc([C@H]3[C@H](CO)N4CCCCN(C(=O)c5ccc(F)cc5)C[C@@H]34)cc2)c1	DENV2 CPE 37
COc1ccc(S(=O)(=O)N(C)C[C@@H]2Oc3c(NS(=O)(=O)c4ccc(F)cc4)cccc3C(=O)N([C@H](C)CO)C[C@@H]2C)cc1	E-selectin induc 62, DENV2 CPE inconclusive (no result: S100A4 MyoIIA)
C[C@H]1CN([C@@H](C)CO)C(=O)Cc2cc(NC(=O)Cc3cn(C)c4ccccc34)ccc2O[C@H]1CN(C)C(=O)Nc1ccc(C(F)(F)F)cc1	none
CCN(C(=O)c1ccc2c(SCC(=O)O)c3c(nc2c1)CCC3)c1cc(Cl)ccc1OC	DENV2 CPE 50 (no result: E-selectin induc)
Cc1cccc(-c2ccccc2[C@H]2[C@@H](C#N)N(c3ncc(-c4ccccc4)s3)[C@H]2CO)c1	none
